Assay results as given in ChEMBL document CHEMBL1133571, “Extended TIP(P) analogues as precursors for labeled delta-opioid receptor ligands” (J Med Chem, 2000).
Values joined by “and” are separate entries in the source; they are usually repeats but may differ in a detail not shown here. Identical values can stand only once. Where a SMILES comes first, the peptide text is derived from it. [ ]: non-standard residue; d: D form. Tic = O=C(O)[C@@H]1Cc2ccccc2CN1

Legend:
[1] = target: Delta-type opioid receptor (Homo sapiens, UniProt P41143); experiment: Affinity towards human Opioid receptor delta 1 on CHO cell membranes using [3H]DPDPE displacement.
Delta-type opioid receptor, sequence (P41143 whole entry): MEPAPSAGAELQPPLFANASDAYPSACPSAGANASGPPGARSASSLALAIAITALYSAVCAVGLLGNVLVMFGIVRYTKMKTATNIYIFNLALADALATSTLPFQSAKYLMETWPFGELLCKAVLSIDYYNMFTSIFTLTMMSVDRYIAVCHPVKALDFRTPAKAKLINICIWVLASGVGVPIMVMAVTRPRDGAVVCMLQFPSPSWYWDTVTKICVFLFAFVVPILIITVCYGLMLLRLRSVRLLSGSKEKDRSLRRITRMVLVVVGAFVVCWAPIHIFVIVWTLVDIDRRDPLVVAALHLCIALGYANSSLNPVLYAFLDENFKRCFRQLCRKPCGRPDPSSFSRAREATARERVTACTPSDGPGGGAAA
Procedure, shortened: (§1)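 Membranes from CHO cells stably expressing cloned δ or µ receptors. Incubated 90 min at 22 °C with peptide concentrations up to 10 µM, 3 mM Mg2+, and peptidase inhibitors (10 µM bestatin, 30 µM captopril, 50 µM L-leucyl-L-leucine). Nonspecific binding measured with 10 µM unlabeled ligand. IC50 from nonlinear regression converted to Ki by Cheng-Prusoff (KD: [3H]DPDPE 0.5 nM, δ; [3H]DAMGO 0.644 nM, µ).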

[2] = target: Mu-type opioid receptor (Homo sapiens, UniProt P35372); experiment: Affinity towards human Opioid receptor mu 1 on CHO cell membranes using [3H]DAMGO displacement.; procedure, shortened: as §1
Mu-type opioid receptor, sequence (P35372 whole entry): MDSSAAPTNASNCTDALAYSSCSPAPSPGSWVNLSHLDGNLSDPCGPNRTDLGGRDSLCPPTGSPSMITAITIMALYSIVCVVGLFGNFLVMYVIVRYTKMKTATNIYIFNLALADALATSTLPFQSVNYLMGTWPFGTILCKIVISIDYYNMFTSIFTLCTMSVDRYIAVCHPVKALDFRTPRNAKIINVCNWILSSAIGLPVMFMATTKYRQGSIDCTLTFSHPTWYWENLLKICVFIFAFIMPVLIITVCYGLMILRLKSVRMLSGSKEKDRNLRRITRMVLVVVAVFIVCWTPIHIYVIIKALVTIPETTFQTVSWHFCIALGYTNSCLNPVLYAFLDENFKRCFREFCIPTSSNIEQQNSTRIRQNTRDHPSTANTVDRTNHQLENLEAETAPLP

NC(=O)[C@@H](CC(=O)O)NC(=O)[C@H](Cc1ccccc1)NC(=O)[C@H](Cc1ccccc1)NC(=O)[C@@H]1Cc2ccccc2CN1C(=O)[C@@H](N)Cc1ccc(O)cc1
Ki [1]: 10.3 nM
Ki [2]: 3280 nM

NC(=O)C[C@@H](NC(=O)[C@H](Cc1ccccc1)NC(=O)[C@H](Cc1ccccc1)NC(=O)[C@@H]1Cc2ccccc2CN1C(=O)[C@@H](N)Cc1ccc(O)cc1)C(=O)O
Ki [1]: 8.1 nM
Ki [2]: 3200 nM

NC(=O)C[C@H](NC(=O)[C@H](Cc1ccccc1)NC(=O)[C@H](Cc1ccccc1)NC(=O)[C@@H]1Cc2ccccc2CN1C(=O)[C@@H](N)Cc1ccc(O)cc1)C(=O)O
Ki [1]: 7.1 nM
Ki [2]: > 4500 nM

NC(=O)[C@H](CC(=O)O)NC(=O)[C@H](Cc1ccccc1)NC(=O)[C@H](Cc1ccccc1)NC(=O)[C@@H]1Cc2ccccc2CN1C(=O)[C@@H](N)Cc1ccc(O)cc1
Ki [1]: 9.5 nM
Ki [2]: > 4000 nM

CC(=O)NCCCC[C@H](NC(=O)[C@H](Cc1ccccc1)NC(=O)[C@@H]1Cc2ccccc2CN1C(=O)[C@@H](N)Cc1ccc(O)cc1)C(=O)O
Ki [1]: 27.8 nM
Ki [2]: > 4500 nM

NC(=O)CC[C@@H](NC(=O)[C@H](Cc1ccccc1)NC(=O)[C@@H]1Cc2ccccc2CN1C(=O)[C@@H](N)Cc1ccc(O)cc1)C(=O)O
Ki [1]: 5 nM
Ki [2]: > 4500 nM

NC(=O)CC[C@H](NC(=O)[C@H](Cc1ccccc1)NC(=O)[C@H](Cc1ccccc1)NC(=O)[C@@H]1Cc2ccccc2CN1C(=O)[C@@H](N)Cc1ccc(O)cc1)C(=O)O
Ki [1]: 9.7 nM
Ki [2]: > 4500 nM

NC(=O)[C@@H](CCC(=O)O)NC(=O)[C@H](Cc1ccccc1)NC(=O)[C@@H]1Cc2ccccc2CN1C(=O)[C@@H](N)Cc1ccc(O)cc1
Ki [1]: 34.9 nM
Ki [2]: > 4500 nM

NC(=O)CC[C@H](NC(=O)[C@H](Cc1ccccc1)NC(=O)[C@@H]1Cc2ccccc2CN1C(=O)[C@@H](N)Cc1ccc(O)cc1)C(=O)O
Ki [1]: 37.7 nM
Ki [2]: > 4500 nM

NC(=O)[C@H](CCC(=O)O)NC(=O)[C@H](Cc1ccccc1)NC(=O)[C@H](Cc1ccccc1)NC(=O)[C@@H]1Cc2ccccc2CN1C(=O)[C@@H](N)Cc1ccc(O)cc1
Ki [1]: 9.9 nM
Ki [2]: > 4500 nM

NC(=O)[C@@H](CCC(=O)O)NC(=O)[C@H](Cc1ccccc1)NC(=O)[C@H](Cc1ccccc1)NC(=O)[C@@H]1Cc2ccccc2CN1C(=O)[C@@H](N)Cc1ccc(O)cc1
Ki [1]: 7.8 nM
Ki [2]: 1950 nM

NC(=O)[C@@H](CC(=O)O)NC(=O)[C@H](Cc1ccccc1)NC(=O)[C@@H]1Cc2ccccc2CN1C(=O)[C@@H](N)Cc1ccc(O)cc1
Ki [1]: 69 nM
Ki [2]: > 4500 nM

NC(=O)C[C@H](NC(=O)[C@H](Cc1ccccc1)NC(=O)[C@@H]1Cc2ccccc2CN1C(=O)[C@@H](N)Cc1ccc(O)cc1)C(=O)O
Ki [1]: 61.1 nM
Ki [2]: > 4500 nM

CC(=O)NCCCC[C@@H](NC(=O)[C@H](Cc1ccccc1)NC(=O)[C@@H]1Cc2ccccc2CN1C(=O)[C@@H](N)Cc1ccc(O)cc1)C(=O)O
Ki [1]: 21.6 nM
Ki [2]: > 4500 nM

NC(=O)CC[C@@H](NC(=O)[C@H](Cc1ccccc1)NC(=O)[C@H](Cc1ccccc1)NC(=O)[C@@H]1Cc2ccccc2CN1C(=O)[C@@H](N)Cc1ccc(O)cc1)C(=O)O
Ki [1]: 5.1 nM
Ki [2]: > 4500 nM

NC(=O)[C@H](CC(=O)O)NC(=O)[C@H](Cc1ccccc1)NC(=O)[C@@H]1Cc2ccccc2CN1C(=O)[C@@H](N)Cc1ccc(O)cc1
Ki [1]: 21.4 nM
Ki [2]: > 4500 nM

NC(=O)[C@H](CCC(=O)O)NC(=O)[C@H](Cc1ccccc1)NC(=O)[C@@H]1Cc2ccccc2CN1C(=O)[C@@H](N)Cc1ccc(O)cc1
Ki [1]: 19.9 nM
Ki [2]: 4500 nM

NC(=O)C[C@@H](NC(=O)[C@H](Cc1ccccc1)NC(=O)[C@@H]1Cc2ccccc2CN1C(=O)[C@@H](N)Cc1ccc(O)cc1)C(=O)O
Ki [1]: 13.7 nM
Ki [2]: > 4500 nM

CC(=O)NCCCC[C@@H](NC(=O)[C@H](Cc1ccccc1)NC(=O)[C@H](Cc1ccccc1)NC(=O)[C@@H]1Cc2ccccc2CN1C(=O)[C@@H](N)Cc1ccc(O)cc1)C(=O)O
Ki [1]: 16.3 nM and 21.5 nM
Ki [2]: > 4500 nM

N[C@@H](Cc1ccc(O)cc1)C(=O)N1Cc2ccccc2C[C@H]1C(=O)N[C@@H](Cc1ccccc1)C(=O)O (H-Tyr-[Tic]-Phe-OH)
Ki [1]: 148 nM
Ki [2]: > 4500 nM

N[C@@H](Cc1ccc(O)cc1)C(=O)N1Cc2ccccc2C[C@H]1C(=O)N[C@@H](Cc1ccccc1)C(=O)N[C@@H](Cc1ccccc1)C(=O)O (H-Y[Tic]FF-OH)
Ki [1]: 6.1 nM and 1.22 nM
Ki [2]: > 4500 nM
